Measured values taken from ChEMBL document CHEMBL2417474, “Synthesis, antiproliferative and anti-inflammatory activities of some novel 6-aryl-2-(p-(methanesulfonyl)phenyl)-4,5-dihydropyridazi-3(2H)-ones” (Eur J Med Chem, 2013).

Experiments:
Assay type in all cases: functional
[1] = tested on: PC-3; test: Growth inhibition of human PC3 cells after 48 hrs by sulforhodamine B assay; settings: PC-3, 48 h
Summary of the method: (§1)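 NCI 60-cell-line panel. Cells were grown in medium with 5% fetal calf serum and 2 mM L-glutamine, then preincubated 24 h in plates. Compounds were added from DMSO at five 10-fold concentrations from 100 to 0.01 µM and left on cells continuously for 48 h. Cell growth was read by sulforhodamine B protein stain. GI50 is the concentration that halves net protein increase relative to control cells.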

[2] = tested on: NCI-H522; test: Growth inhibition of human NCI-H522 cells assessed as cell growth at 10 uM after 48 hrs by sulforhodamine B assay; settings: NCI-H522, 48 h, read-out: Activity
[3] = tested on: LOX IMVI; test: Growth inhibition of human LOXIMVI cells assessed as cell growth at 10 uM after 48 hrs by sulforhodamine B assay; settings: read-out: Activity
[4] = Growth inhibition of human Hs 578T cells after 48 hrs by sulforhodamine B assay
Summary of the method: (§2)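 NCI 60-cell-line panel grown in RPMI-type medium with 5% fetal calf serum and 2 mM L-glutamine. Cells preincubated 24 h, then exposed continuously for 48 h to compound in DMSO at 10^-4 to 10^-8 M (five 10-fold levels). Growth read by SRB protein stain. GI50 is the concentration giving a 50% reduction in net protein increase relative to control cells.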

[5] = tested on: MDA-MB-468; test: Growth inhibition of human MDA-MB-468 cells after 48 hrs by sulforhodamine B assay; settings: MDA-MB-468, 48 h; summary of the method: as §1
[6] = tested on: SK-MEL-5; test: Growth inhibition of human SK-MEL-5 cells assessed as cell growth at 10 uM after 48 hrs by sulforhodamine B assay; settings: SK-MEL-5, 48 h, read-out: Activity
[7] = tested on: SNB-19; test: Growth inhibition of human SNB19 cells after 48 hrs by sulforhodamine B assay; settings: SNB-19, 48 h; for CC50: read-out: LC50 (the source's name); summary of the method: as §1
[8] = tested on: A549; test: Growth inhibition of human A549/ATCC cells assessed as cell growth at 10 uM after 48 hrs by sulforhodamine B assay; settings: A549, 48 h, read-out: Activity
[9] = tested on: SF-268; test: Growth inhibition of human SF268 cells assessed as cell growth at 10 uM after 48 hrs by sulforhodamine B assay; settings: SF-268, 48 h, read-out: Activity
[10] = tested on: MDA-MB-435; test: Growth inhibition of human MDA-MB-435 cells assessed as cell growth at 10 uM after 48 hrs by sulforhodamine B assay; settings: MDA-MB-435, 48 h, read-out: Activity
[11] = tested on: ACHN; test: Growth inhibition of human ACHN cells after 48 hrs by sulforhodamine B assay; summary of the method: as §2
[12] = tested on: 786-0; test: Growth inhibition of human 786-0 cells assessed as cell growth at 10 uM after 48 hrs by sulforhodamine B assay; settings: 786-0, 48 h, read-out: Activity
[13] = tested on: MCF7; test: Growth inhibition of human MCF7 cells after 48 hrs by sulforhodamine B assay; settings: MCF7, 48 h; summary of the method: as §2
[14] = tested on: MOLT-4; test: Growth inhibition of human MOLT4 cells after 48 hrs by sulforhodamine B assay; settings: MOLT-4, 48 h; summary of the method: as §1
[15] = tested on: CAKI-1; test: Growth inhibition of human CAKI-1 cells after 48 hrs by sulforhodamine B assay; settings: CAKI-1, 48 h; summary of the method: as §2
[16] = tested on: HL-60(TB); test: Growth inhibition of human HL-60(TB) cells assessed as cell growth at 10 uM after 48 hrs by sulforhodamine B assay; settings: HL-60, 48 h, read-out: Activity
[17] = tested on: RPMI-8226; test: Growth inhibition of human RPMI8226 cells after 48 hrs by sulforhodamine B assay; settings: RPMI-8226, 48 h; for CC50: read-out: LC50 (the source's name); summary of the method: as §1
[18] = tested on: SN12C; test: Growth inhibition of human SN12C cells after 48 hrs by sulforhodamine B assay
Summary of the method: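 Part of the NCI 60-cell-line panel. Cells were grown in 1640 medium with 5% fetal calf serum and 2 mM L-glutamine, then preincubated 24 h before compound was added. Compounds in DMSO were tested at five concentrations (100, 10, 1, 0.1, 0.01 µM) with 48 h continuous exposure. Read-out was SRB protein staining; GI50 is the concentration halving the net protein increase versus control.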

[19] = Growth inhibition of human HCC2998 cells assessed as cell growth at 10 uM after 48 hrs by sulforhodamine B assay; settings: HCC 2998, 48 h, read-out: Activity
[20] = tested on: SN12C; test: Growth inhibition of human SN12C cells assessed as cell growth at 10 uM after 48 hrs by sulforhodamine B assay; settings: read-out: Activity
[21] = tested on: Rattus norvegicus; test: Antiinflammatory activity in Wistar rat assessed as inhibition of carrageenan-induced paw edema at 0.05 mmol/kg, po administered 30 mins prior challenge measured after 5 hrs
Summary of the method: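 Wistar rats of either sex, 150–175 g, fasted 16 h, 6 per group. Dosed orally at 0.05 mmol/kg, suspended in 1% CMC in water (10 ml/kg). 30 min later, 0.1 ml of 1% carrageenan in saline injected subplantar into the left hind paw. Paw volume read by plethysmometer at 0, 3 and 5 h. % inhibition = (1 − Vt/Vc) × 100 against the vehicle group.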

[22] = tested on: TK-10; test: Growth inhibition of human TK10 cells after 48 hrs by sulforhodamine B assay; settings: TK-10, 48 h; for CC50: read-out: LC50 (the source's name)
Summary of the method: (§3)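 NCI 60-line panel. Cells were grown in medium with 5% fetal calf serum and 2 mM L-glutamine and preincubated 24 h in plates. Compound in DMSO was added at 10^-4 to 10^-8 M (five 10-fold levels), with continuous exposure for 48 h. Growth was read by SRB protein staining. GI50 is the concentration giving 50% reduction in net protein increase versus control cells.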

[23] = tested on: PC-3; test: Growth inhibition of human PC3 cells assessed as cell growth at 10 uM after 48 hrs by sulforhodamine B assay; settings: PC-3, 48 h, read-out: Activity
[24] = tested on: UACC-257; test: Growth inhibition of human UACC257 cells assessed as cell growth at 10 uM after 48 hrs by sulforhodamine B assay; settings: UACC-257, 48 h, read-out: Activity
Summary of the method: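 Single-dose NCI screen. Tumor lines were cultured in medium with 5% fetal calf serum and 2 mM L-glutamine, preincubated 24 h, then given compound in DMSO. After 48 h continuous exposure, cell growth was estimated by sulforhodamine B protein assay.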

[25] = tested on: COLO 205; test: Growth inhibition of human COLO205 cells after 48 hrs by sulforhodamine B assay; settings: COLO 205, 48 h; for CC50: read-out: LC50 (the source's name); summary of the method: as §2
[26] = tested on: U-251; test: Growth inhibition of human U251 cells after 48 hrs by sulforhodamine B assay; settings: U-251, 48 h; for CC50: read-out: LC50 (the source's name); summary of the method: as §3

Question: What does the source list for Cc1cc(O)ccc1C1=NN(c2ccc(S(C)(=O)=O)cc2)C(=O)CC1?
Answer: GI50 [1]: 14.8 µM; LC50 [1]: > 100 µM; TGI [1]: > 100 µM; growth at 10 µM [2]: 2.39%; growth at 10 µM [3]: 67.5%; GI50 [4]: 4.15 µM; LC50 (concentration giving 50% net cell kill) [4]: > 100 µM; TGI [4]: > 100 µM; GI50 [5]: 11 µM; LC50 (concentration killing 50% of cells) [5]: > 100 µM; TGI [5]: 44.3 µM; growth at 10 µM [6]: 68.3%; GI50 [7]: 50.4 µM; TGI [7]: > 100 µM; CC50 [7]: > 100 µM; growth at 10 µM [8]: 72.2%; growth at 10 µM [9]: 80.3%; growth at 10 µM [10]: -8.25%; GI50 [11]: 37.8 µM; LC50 (concentration killing 50% of starting cells) [11]: > 100 µM; TGI [11]: > 100 µM; growth at 10 µM [12]: 84.1%; GI50 [13]: 20.7 µM; LC50 (concentration killing 50% of cells) [13]: > 100 µM; TGI [13]: > 100 µM; GI50 [14]: 14.3 µM; LC50 [14]: > 100 µM; TGI [14]: > 100 µM; LC50 (lethal concentration, 50% cell kill) [15]: > 100 µM; growth at 10 µM [16]: 52.6%; GI50 [17]: 25.6 µM; TGI [17]: > 100 µM; CC50 [17]: > 100 µM; GI50 [18]: 7.18 µM; LC50 [18]: > 100 µM; TGI [18]: > 100 µM; growth at 10 µM [19]: 78.6%; growth at 10 µM [20]: 90.3%; inhibition in vivo at 50 µmol/kg [21]: 52.6%; GI50 [22]: 80.5 µM; TGI [22]: > 100 µM; CC50 [22]: > 100 µM; growth at 10 µM [23]: 77.9%; growth at 10 µM [24]: 93%; GI50 [25]: 6.62 µM; TGI [25]: 74.4 µM; CC50 [25]: > 100 µM; GI50 [26]: 4.3 µM; TGI [26]: > 100 µM; CC50 [26]: > 100 µM

Question: Which GI50 [1] does the source give for Cc1ccc(C2=NN(c3ccc(S(C)(=O)=O)cc3)C(=O)CC2)cc1 here?
Answer: 1.43 µM

Question: What about the LC50 [1] of the same compound?
Answer: > 100 µM

Question: And the TGI [1]?
Answer: > 100 µM

Question: And the growth at 10 µM [2]?
Answer: 12.8%

Question: And the growth at 10 µM [3]?
Answer: 33.7%

Question: What about the GI50 [4] of the same compound?
Answer: 0.46 µM

Question: What about the LC50 (concentration giving 50% net cell kill) [4] of the same compound?
Answer: > 100 µM

Question: And the GI50 [5]?
Answer: 1.23 µM

Question: What about the LC50 (concentration killing 50% of cells) [5] of the same compound?
Answer: > 100 µM

Question: What about the TGI [5] of the same compound?
Answer: 4.86 µM

Question: And the growth at 10 µM [6]?
Answer: 13.9%

Question: What about the GI50 [7] of the same compound?
Answer: 1.25 µM

Question: And the TGI [7]?
Answer: > 100 µM

Question: And the CC50 [7]?
Answer: > 100 µM

Question: What about the growth at 10 µM [8] of the same compound?
Answer: 36.6%

Question: What about the growth at 10 µM [9] of the same compound?
Answer: 55.2%

Question: What about the growth at 10 µM [10] of the same compound?
Answer: -61.2%

Question: And the GI50 [11]?
Answer: 4.02 µM

Question: And the LC50 (concentration killing 50% of starting cells) [11]?
Answer: > 100 µM

Question: What about the TGI [11] of the same compound?
Answer: > 100 µM

Question: And the growth at 10 µM [12]?
Answer: 38.3%

Question: And the GI50 [13]?
Answer: 1.38 µM

Question: What about the LC50 (concentration killing 50% of cells) [13] of the same compound?
Answer: > 100 µM

Question: What about the TGI [13] of the same compound?
Answer: > 100 µM

Question: What about the GI50 [14] of the same compound?
Answer: 0.86 µM

Question: And the LC50 [14]?
Answer: > 100 µM

Question: What about the TGI [14] of the same compound?
Answer: > 100 µM

Question: And the GI50 [15]?
Answer: 0.29 µM

Question: And the LC50 (lethal concentration, 50% cell kill) [15]?
Answer: > 100 µM

Question: And the growth at 10 µM [16]?
Answer: -12%

Question: And the GI50 [17]?
Answer: 2.78 µM

Question: And the TGI [17]?
Answer: > 100 µM

Question: And the CC50 [17]?
Answer: > 100 µM

Question: And the LC50 [18]?
Answer: > 100 µM

Question: And the growth at 10 µM [19]?
Answer: 47.2%

Question: What about the growth at 10 µM [20] of the same compound?
Answer: 39.7%

Question: What about the inhibition in vivo at 50 µmol/kg [21] of the same compound?
Answer: 60.5%

Question: What about the GI50 [22] of the same compound?
Answer: 7.69 µM

Question: What about the TGI [22] of the same compound?
Answer: > 100 µM

Question: And the CC50 [22]?
Answer: > 100 µM

Question: What about the growth at 10 µM [23] of the same compound?
Answer: 29.3%

Question: What about the growth at 10 µM [24] of the same compound?
Answer: 50.7%

Question: What about the GI50 [25] of the same compound?
Answer: 0.52 µM

Question: And the TGI [25]?
Answer: 6.07 µM

Question: What about the CC50 [25] of the same compound?
Answer: > 100 µM

Question: And the GI50 [26]?
Answer: 0.45 µM

Question: What about the TGI [26] of the same compound?
Answer: > 100 µM

Question: What about the CC50 [26] of the same compound?
Answer: > 100 µM
